High-throughput results (PubChem BioAssay)
NPY Y1 blocker: blocks the human neuropeptide Y Y1 receptor; inhibition, % at 3.6 µM; hit rate 1% among 200,000; HEK293-CNG Y1 cells, membrane potential fluorescence; NPY at EC95, then isoproterenol;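 active means inhibition above the campaign mean inhibition of all tested compounds plus 3 SD, cut at about 20% in these data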
Target sequence (P25929 whole entry, looked up): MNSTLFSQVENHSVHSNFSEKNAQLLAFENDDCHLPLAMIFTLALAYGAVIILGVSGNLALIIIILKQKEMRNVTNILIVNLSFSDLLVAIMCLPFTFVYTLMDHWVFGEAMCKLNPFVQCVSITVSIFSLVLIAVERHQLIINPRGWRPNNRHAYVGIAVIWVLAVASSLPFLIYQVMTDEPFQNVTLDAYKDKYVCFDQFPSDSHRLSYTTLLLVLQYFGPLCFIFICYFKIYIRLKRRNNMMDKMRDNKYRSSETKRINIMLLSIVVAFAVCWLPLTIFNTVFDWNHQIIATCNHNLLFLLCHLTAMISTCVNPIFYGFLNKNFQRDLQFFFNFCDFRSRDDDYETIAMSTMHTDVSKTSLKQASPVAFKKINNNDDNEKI
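Material: HEK293 cells with Y1 receptor plus CNG channel; times: compound incubation 1 h at room temperature, readout 45 min post-stimulation; signal: fluorescence, membrane potential probe; read-out basis: fluorescence ratio normalized to % inhibition between controls; benchmarks: full-block control isoproterenol-only wells, zero-block control NPY plus isoproterenol wells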
NPY-Y1 PAM-ag: potentiates or activates human NPY-Y1 receptor. hit rate 0.37% among 220,000. NPY-Y1 expressing cells, potentiator/agonist activation. activation, % at 3.6 µM; in the data active means activation above about 33%, passing the limit was not always enough;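 further: cells stimulated with NPY at EC10 then isoproterenol at EC100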
RAM network inh: inhibitors of the yeast RAM network; inhibition, % at 50 µM; AID 868; S. cerevisiae dse1pr::URA3 reporter, 5-FOA growth OD615, 2 d; analog-sensitive cbk1-as2 kinase mutant strain; hit rate 1.8% among 190,000;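 active means inhibition above a set limit, 3 SD over mean compound inhibition, cut at about 8.4% in these data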;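 further: inhibition rescues growth on 5-FOA so higher OD means more RAM inhibition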
NPY Y2 blocker: antagonists of human neuropeptide Y receptor Y2 | NPY-Y2 expressing cells, antagonist mode | hit rate 0.99% among 140,000 | inhibition, % at 2.7 µM; in the data active means inhibition above about 17%
Insulin prom inh: TRM-6 insulin promoter activity inhibition | TRM-6 cells, insulin promoter-eGFP reporter, imaging; reporter expression induced with tamoxifen | inhibition, % at 2 µM | hit rate 0.9% among 130,000 | AID 1273;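 active means inhibition above the mean plus 3 SD, with well images judged a real hit on visual review, cut at about 60% in these data, passing the limit was not always enough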
NPY-Y2 PAM-ag: potentiators or agonists of human neuropeptide Y receptor Y2 | P49146 | cells expressing NPY-Y2, potentiator/agonist read-out | activation, % at 3.6 µM | hit rate 0.45% among 220,000 | AID 1359; in the data active means activation above about 27%;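 further: cells stimulated with NPY near EC25 plus isoproterenol at EC100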
NPY-Y1 antag ct: counter-screen for NPY-Y2 antagonists: human NPY-Y1 antagonism | shares compounds with NPY Y2 blocker | cell-based NPY-Y1 antagonism counterscreen | inhibition, % at 3.6 µM | hit rate 19% among 710; in the data active means inhibition above about 20%;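 further: cells challenged with NPY then isoproterenol with cAMP sensed through a CNG channel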
NPY2 antag conf: human NPY-Y2 antagonism, confirmation; HEK293 NPY-Y2 CNG channel, membrane potential fluorescence; inhibition, % at 2.8 µM; AID 1257; hit rate 32% among 710; shares compounds with NPY Y2 blocker;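 active means mean inhibition of triplicate wells above the hit cutoff set in the primary screen, cut at about 17% in these data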
A number is an active result; – = inactive; · = no result shown. In the library only some 3.8% were active in any assay of this set; here they are far more common.

SMILES	NPY Y1 blocker	NPY-Y1 PAM-ag	RAM network inh	NPY Y2 blocker	Insulin prom inh	NPY-Y2 PAM-ag	NPY-Y1 antag ct	NPY2 antag conf
N=c1c2c(-c3ccccc3)c(-c3ccccc3)n(Cc3ccco3)c2ncn1Cc1ccccc1	–	56.4	–	20.5	–	54.2	–	–
c1ccc(-c2c(-c3ccccc3)n(Cc3ccco3)c3ncnc(NCCCn4ccnc4)c23)cc1	–	–	–	29.4	–	–	–	–
CO/N=C(/CS(=O)Cc1ccc(Cl)cc1)c1ccc(Cl)cc1 (stereo not given)	–	–	–	18.1	·	–	–	–
N=c1c(C(=O)NCc2ccco2)cc2c(=O)n3ccccc3nc2n1Cc1ccccc1	–	–	–	23.6	–	–	–	–
O=C(Nc1cccnc1)c1cc(-c2ccccc2)on1	–	–	–	–	–	–	·	·
CC1CCN(S(=O)(=O)c2ccc(C(=O)N3CCN(c4ccccc4F)CC3)cc2)CC1	–	–	–	·	·	–	·	·
COCCn1c(-c2ccc(Cl)cc2)cnc1SCC(=O)NCc1cccs1	–	–	–	18.4	–	–	–	–
O=C1c2ccccc2NC(c2ccc(Cl)cc2Cl)N1Cc1ccccc1 (stereo not given)	–	–	–	27.7	–	–	–	–
Cc1ccc(C2/C(=C(\O)c3c(C)nc4ccccn34)C(=O)C(=O)N2CCN(C)C)o1 (stereo not given)	·	–	·	·	·	–	·	·
CNC(=S)N/N=C/c1ccccc1Cl	–	–	–	19.2	–	–	–	–
CCOc1nc(SCCOc2ccc(C)cc2)nc(N(C)C)n1	–	–	–	–	–	–	·	·
Cc1cccc(COCC(CC(C)C)N2CCN(C(=O)c3ccc(C(C)(C)C)cc3)CCC2=O)c1 (stereo not given)	–	–	–	18.8	–	–	–	–
Cc1cccc(CSC2=NCCN2C(=O)c2ccc(Br)o2)c1	–	–	–	19.6	·	–	–	30.5
Cn1c(Cc2nc(-c3cnccn3)no2)nnc1SCC(=O)Nc1ccccc1	·	–	·	·	·	–	·	·
OCCN(CCO)c1ccc2ccccc2c1	–	–	–	·	–	–	·	·
O=C(Nc1cccc(S(=O)(=O)N2CCCCC2)c1)c1ccc2ccccc2n1	–	–	–	19.7	–	–	–	–
CCOC(=O)c1ccc(-n2c(CN(CC)CC)nc3ccc([N+](=O)[O-])cc3c2=O)cc1	–	–	–	·	–	–	·	·
CN(C)S(=O)(=O)N(CC(=O)N1CCN(c2ccccc2)CC1)c1ccccc1	–	–	–	·	·	–	·	·
Nc1ccc(N(c2ccccc2)c2ccc(N)cc2)cc1	–	–	–	–	–	–	·	·
Cc1ccc(C(=O)/C=C\C(=O)c2ccc(C)cc2)cc1	–	–	–	20.3	–	–	45.3	110.6
COc1cc(C2=NOC(C(=O)NCc3ccc(F)cc3)C2)cc(OC)c1OC (stereo not given)	–	–	–	–	–	–	·	·
Cc1cccc(C)c1NC(=O)c1ccc(-c2ccc(Cl)cc2Cl)o1	–	–	–	–	–	–	·	·
O=C(CSCc1c(Cl)cccc1Cl)Nc1ccccc1-c1ccccc1	–	–	–	37.5	–	–	–	24.1
O=C(CN(c1ccc(Br)cc1)S(=O)(=O)c1ccc(Cl)c([N+](=O)[O-])c1)NCCc1ccccc1	–	–	–	·	·	–	·	·
O=C(c1ccc(S(=O)(=O)N2CCOCC2)cc1)N1CCN(S(=O)(=O)c2ccc(Cl)s2)CC1	·	–	·	·	·	–	·	·
SMILES	NPY Y1 blocker	NPY-Y1 PAM-ag	RAM network inh	NPY Y2 blocker	Insulin prom inh	NPY-Y2 PAM-ag	NPY-Y1 antag ct	NPY2 antag conf
Cc1ccc(C(C(=O)NCc2ccco2)N(CCc2ccccc2)C(=O)Cn2nnc3ccccc32)o1 (stereo not given)	–	–	–	31.7	–	–	20.2	–
CCOC(=O)C1=C(c2ccccc2)NC(N)=NC1c1ccc(OCc2ccc(Cl)cc2)c(OC)c1 (stereo not given)	·	–	·	·	·	–	·	·
C/C(=N/NC(=O)c1cccs1)c1cccs1	·	–	·	·	·	–	·	·
O=C(CNC(=O)C1CCCCC1)OCn1nnc2ccccc2c1=O	–	–	–	·	·	–	·	·
N=c1c(C(=O)NCc2ccccc2)cc2c(=O)n3ccccc3nc2n1Cc1ccco1	–	–	–	22.7	–	–	–	–
OC(CNCc1ccc(F)cc1)(c1ccc(F)cc1)c1ccc(F)cc1	–	–	–	19.8	·	–	–	–
